For data set [1], the system named is Rattus norvegicus. Kind of data set: Antiinflammatory activity in Wistar rat assessed as inhibition of carrageenan-induced paw oedema at 100 mg/kg, po dosed 30 mins after carrageenan challenge measured after 5 hrs by plethysmograph analysis relative to control. In kind it is functional. The gist of the method: (§1)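 Wistar rats (150–200 g, either sex) in groups of six. Carrageenan 1% w/v in saline, 0.1 ml, injected into the plantar left hind paw. Compound was given p.o. 30 min later as a suspension in 0.5% w/v CMC; controls received CMC. Paw volume was read by mercury-displacement plethysmograph at 0–5 h. % reduction = (1 − Vt/Vc)×100 versus control, at 5 h.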
A general note: In the carrageenan paw model, swelling and tenderness develop within hours.

Data set [2] has as its system Rattus norvegicus. Kind of data set: Ulcerogenicity in Wistar rat assessed as lesion score at 100 mg/kg, po after 6 hrs. In kind it is toxicity, organism-based. Also noted: dose 100 mg/kg, route oral. The note with it: in vivo. The gist of the method: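 Wistar rats of either sex (150–200 g, n = 6) were dosed orally and killed by cervical dislocation 6 h later. Stomachs were inflated with 2% formalin, fixed 10 min, and opened along the greater curvature. Lesions were examined under a dissecting microscope (10x grid). Longest lesion diameters were summed per animal as the lesion score (mm), then averaged per group.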

The test system of data set [3] is Rattus norvegicus. Nature of the data set: Antiinflammatory activity in po dosed Wistar rat assessed as inhibition of carrageenan-induced paw oedema compound administered 30 mins after carrageenan challenge measured after 5 hrs by plethysmograph analysis. In kind it is functional. The gist of the method: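 Carrageenan paw edema in Wistar rats (150–200 g, either sex, n = 6 per group): 0.1 ml 1% w/v carrageenan injected into the left plantar region. Compounds were suspended in 0.5% w/v CMC and dosed orally 30 min post-challenge at three graded doses. Plethysmographic (mercury displacement) paw volume was read to 5 h. ED50 was derived from the three-dose responses.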

The subject of data set [4] is Rattus norvegicus. Kind of data set: Antiinflammatory activity in Wistar rat assessed as inhibition of carrageenan-induced paw oedema at 10 mg/kg, po dosed 30 mins after carrageenan challenge measured after 5 hrs by plethysmograph analysis relative to control. The data set is classed as functional. The procedure, abridged: as §1
The subject of data set [5] is Rattus norvegicus. Nature of the data set: Antiinflammatory activity in Wistar rat assessed as inhibition of carrageenan-induced paw oedema at 30 mg/kg, po dosed 30 mins after carrageenan challenge measured after 5 hrs by plethysmograph analysis relative to control. The data set is classed as functional. The procedure, abridged:
as §1

Turning to `CCCCOc1cc(C(C)=O)ccc1NS(C)(=O)=O`, the inhibition in vivo at 100 mg/kg in the data set with Rattus norvegicus [1] was determined as 72.7%. In addition, in the data set on Rattus norvegicus [2], the UI is reported as 5 mm. Moreover, the ED50 in the data set on Rattus norvegicus [3] was determined as 2 mg/kg.
For `CC(=O)c1ccc(NS(C)(=O)=O)c(OC2CCCCC2)c1`, the inhibition in vivo at 100 mg/kg in the data set on Rattus norvegicus [1] is 73.7%. The UI in the data set with Rattus norvegicus [2] stood at 3 mm. For the same molecule, the ED50 in the data set with Rattus norvegicus [3] stood at 2.23 mg/kg.
For the molecule `CCCCCOc1cc(C(C)=O)ccc1NS(C)(=O)=O`, the inhibition in vivo at 100 mg/kg with Rattus norvegicus [1] is 59.6%. The UI with Rattus norvegicus [2] is reported as 4 mm. Besides, the median effective dose (ED50) with Rattus norvegicus [3] was found to be 8.18 mg/kg.
Take `CCCCCCOc1cc(C(C)=O)ccc1N`: the inhibition in vivo at 100 mg/kg with Rattus norvegicus [1] was determined as 14.1%. Further, the UI in the data set on Rattus norvegicus [2] is 3 mm.
With `CCCCCCOc1cc(C(C)=O)ccc1NS(C)(=O)=O`, the inhibition in vivo at 100 mg/kg with Rattus norvegicus [1] worked out at 76.8%. Moreover, the UI with Rattus norvegicus [2] amounted to 4 mm. Moreover, the 50% effective dose (ED50) in the data set on Rattus norvegicus [3] came out at 2.3 mg/kg.
For the molecule `CCCCCOc1cc(C(C)=O)ccc1N`, the inhibition in vivo at 100 mg/kg in the data set on Rattus norvegicus [1] turned out to be 9.88%. In addition, the UI in the data set with Rattus norvegicus [2] stood at 2 mm.
Regarding `COc1ccc2c(c1)c(CC(=O)O)c(C)n2C(=O)c1ccc(Cl)cc1` [INDOMETHACIN], the inhibition in vivo at 10 mg/kg in the data set with Rattus norvegicus [4] is 79.7%. In addition, the UI in the data set with Rattus norvegicus [2] stood at 22.3 mm. Besides, the 50% effective dose (ED50) in the data set on Rattus norvegicus [3] worked out at 2 mg/kg.
Turning to `CC(=O)c1ccc(N)c(OC2CCCCC2)c1`, in the data set on Rattus norvegicus [1], the inhibition in vivo at 100 mg/kg came out at 19%. The UI in the data set with Rattus norvegicus [2] was 3 mm.
Turning to `CS(=O)(=O)c1ccc(C2=C(c3ccccc3)C(=O)OC2)cc1` [ROFECOXIB], the inhibition in vivo at 30 mg/kg in the data set on Rattus norvegicus [5] turned out to be 81.8%. In the data set on Rattus norvegicus [2], the UI is reported as 3 mm. Further, the ED50 in the data set on Rattus norvegicus [3] was 2.5 mg/kg.
As for `CCCCOc1cc(C(C)=O)ccc1N`, in the data set with Rattus norvegicus [1], the inhibition in vivo at 100 mg/kg came to 13.8%. The UI in the data set with Rattus norvegicus [2] was determined as 2 mm.

For orientation: inhibition in vivo means the relative decrease from the control value, in per cent. What is called ED50 is the midpoint of the dose-response relation.

Values taken from ChEMBL document CHEMBL1944577, “Synthesis, evaluation and docking studies on 3-alkoxy-4-methanesulfonamido acetophenone derivatives as non ulcerogenic anti-inflammatory agents” (Eur J Med Chem, 2012).
